The EC50 is the concentration needed to bring the measured effect to its halfway point.

Our source for the EC50 and Activity values is ChEMBL document CHEMBL4007404, “Identification of High-Potency Human TLR8 and Dual TLR7/TLR8 Agonists in Pyrimidine-2,4-diamines” (J Med Chem, 2017).

Type in all cases: cell-based
The target of one assay is T1, Toll-like receptor 7 (Homo sapiens, UniProt Q9NYK1).
T1 sequence (Q9NYK1 whole entry): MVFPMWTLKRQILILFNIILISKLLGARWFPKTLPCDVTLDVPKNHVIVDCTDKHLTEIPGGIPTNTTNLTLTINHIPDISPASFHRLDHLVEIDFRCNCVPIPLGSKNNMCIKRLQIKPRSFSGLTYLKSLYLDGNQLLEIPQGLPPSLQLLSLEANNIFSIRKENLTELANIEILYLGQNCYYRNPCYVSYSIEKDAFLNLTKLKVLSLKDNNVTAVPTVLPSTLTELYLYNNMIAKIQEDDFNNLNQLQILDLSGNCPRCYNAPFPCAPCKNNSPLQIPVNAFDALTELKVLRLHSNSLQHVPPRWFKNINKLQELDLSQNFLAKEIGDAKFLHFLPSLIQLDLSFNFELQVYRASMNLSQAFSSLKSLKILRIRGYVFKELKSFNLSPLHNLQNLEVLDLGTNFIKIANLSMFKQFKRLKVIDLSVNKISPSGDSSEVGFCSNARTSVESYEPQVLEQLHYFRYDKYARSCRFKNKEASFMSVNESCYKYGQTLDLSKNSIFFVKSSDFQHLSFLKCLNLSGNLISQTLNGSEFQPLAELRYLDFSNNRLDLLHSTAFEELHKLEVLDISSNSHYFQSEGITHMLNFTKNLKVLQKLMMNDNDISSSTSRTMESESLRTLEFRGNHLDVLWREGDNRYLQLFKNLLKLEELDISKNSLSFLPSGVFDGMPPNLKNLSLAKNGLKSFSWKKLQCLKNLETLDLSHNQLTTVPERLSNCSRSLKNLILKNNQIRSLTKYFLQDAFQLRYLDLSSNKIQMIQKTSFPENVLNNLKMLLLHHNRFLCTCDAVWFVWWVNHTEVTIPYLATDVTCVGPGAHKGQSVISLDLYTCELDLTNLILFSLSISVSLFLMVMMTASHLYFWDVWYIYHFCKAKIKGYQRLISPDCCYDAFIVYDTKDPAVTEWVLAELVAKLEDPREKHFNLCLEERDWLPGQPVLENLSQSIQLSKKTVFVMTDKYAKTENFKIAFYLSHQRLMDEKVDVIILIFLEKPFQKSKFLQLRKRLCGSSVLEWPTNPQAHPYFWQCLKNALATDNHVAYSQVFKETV
As to the kind of experiment: Agonist activity at human TLR7 expressed in HEK293 cells co-expressing secreted alkaline phosphatase assessed as induction of NF-kappaB/AP-1 promoter activity by measuring increase in secreted alkaline phosphatase level by spectrophotometric method. An outline of the steps:
(§1)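 HEK293 cells stably co-transfected with the relevant human TLR (2, 3, 4, 5, 7, 8 or 9) plus an NF-κB/AP-1-driven secreted alkaline phosphatase reporter, kept in selection medium. Cells at ~10⁵ cells/ml were exposed to graded concentrations of stimuli in 384-well format, liquid-handler assisted. Supernatant sAP was read at 620 nm with an alkaline phosphatase-specific chromogen.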

Assay [1] has as its target Toll-like receptor 2 (Homo sapiens) (UniProt O60603). Nature of the assay: Activity at human TLR2 expressed in HEK293 cells co-expressing secreted alkaline phosphatase assessed as induction of NF-kappaB/AP-1 promoter activity by measuring increase in secreted alkaline phosphatase level by spectrophotometric method. An outline of the steps: as §1
Assay [2] has as its target Toll-like receptor 3 (Homo sapiens) (UniProt O15455). As to the kind of experiment: Activity at human TLR3 expressed in HEK293 cells co-expressing secreted alkaline phosphatase assessed as induction of NF-kappaB/AP-1 promoter activity by measuring increase in secreted alkaline phosphatase level by spectrophotometric method. In short, it runs like this: as §1
In assay [3] the target is Toll-like receptor 4 (Homo sapiens) (UniProt O00206). Nature of the assay: Activity at human TLR4 expressed in HEK293 cells co-expressing secreted alkaline phosphatase assessed as induction of NF-kappaB/AP-1 promoter activity by measuring increase in secreted alkaline phosphatase level by spectrophotometric method. An outline of the steps: as §1
Toll-like receptor 4 (Homo sapiens), sequence (O00206 whole entry): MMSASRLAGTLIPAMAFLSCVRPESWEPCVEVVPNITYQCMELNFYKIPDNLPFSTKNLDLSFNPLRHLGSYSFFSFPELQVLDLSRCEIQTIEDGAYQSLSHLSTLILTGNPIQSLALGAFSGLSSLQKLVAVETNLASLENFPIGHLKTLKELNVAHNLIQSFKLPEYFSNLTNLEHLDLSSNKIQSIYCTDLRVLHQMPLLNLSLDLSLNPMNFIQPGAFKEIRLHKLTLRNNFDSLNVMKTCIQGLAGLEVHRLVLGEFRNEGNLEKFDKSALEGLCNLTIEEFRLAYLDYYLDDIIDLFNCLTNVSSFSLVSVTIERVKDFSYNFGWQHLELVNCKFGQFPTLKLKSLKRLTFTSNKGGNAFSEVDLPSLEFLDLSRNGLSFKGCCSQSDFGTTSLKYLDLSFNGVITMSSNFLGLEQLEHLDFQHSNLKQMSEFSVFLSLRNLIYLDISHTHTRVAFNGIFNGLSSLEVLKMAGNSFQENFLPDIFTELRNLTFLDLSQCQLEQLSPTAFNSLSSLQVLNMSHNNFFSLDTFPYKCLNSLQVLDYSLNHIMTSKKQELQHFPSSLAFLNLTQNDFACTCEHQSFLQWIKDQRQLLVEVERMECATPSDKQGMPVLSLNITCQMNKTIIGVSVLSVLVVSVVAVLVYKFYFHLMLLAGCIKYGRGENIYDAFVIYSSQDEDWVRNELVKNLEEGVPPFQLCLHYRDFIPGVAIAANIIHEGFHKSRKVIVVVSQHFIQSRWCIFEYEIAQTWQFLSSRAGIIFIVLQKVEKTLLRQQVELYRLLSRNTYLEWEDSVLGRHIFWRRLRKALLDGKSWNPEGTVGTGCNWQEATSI
The target in assay [4] is Toll-like receptor 5 (Homo sapiens) (UniProt O60602). As to the kind of experiment: Activity at human TLR5 expressed in HEK293 cells co-expressing secreted alkaline phosphatase assessed as induction of NF-kappaB/AP-1 promoter activity by measuring increase in secreted alkaline phosphatase level by spectrophotometric method. An outline of the steps: as §1
Toll-like receptor 5 (Homo sapiens), sequence (O60602 whole entry): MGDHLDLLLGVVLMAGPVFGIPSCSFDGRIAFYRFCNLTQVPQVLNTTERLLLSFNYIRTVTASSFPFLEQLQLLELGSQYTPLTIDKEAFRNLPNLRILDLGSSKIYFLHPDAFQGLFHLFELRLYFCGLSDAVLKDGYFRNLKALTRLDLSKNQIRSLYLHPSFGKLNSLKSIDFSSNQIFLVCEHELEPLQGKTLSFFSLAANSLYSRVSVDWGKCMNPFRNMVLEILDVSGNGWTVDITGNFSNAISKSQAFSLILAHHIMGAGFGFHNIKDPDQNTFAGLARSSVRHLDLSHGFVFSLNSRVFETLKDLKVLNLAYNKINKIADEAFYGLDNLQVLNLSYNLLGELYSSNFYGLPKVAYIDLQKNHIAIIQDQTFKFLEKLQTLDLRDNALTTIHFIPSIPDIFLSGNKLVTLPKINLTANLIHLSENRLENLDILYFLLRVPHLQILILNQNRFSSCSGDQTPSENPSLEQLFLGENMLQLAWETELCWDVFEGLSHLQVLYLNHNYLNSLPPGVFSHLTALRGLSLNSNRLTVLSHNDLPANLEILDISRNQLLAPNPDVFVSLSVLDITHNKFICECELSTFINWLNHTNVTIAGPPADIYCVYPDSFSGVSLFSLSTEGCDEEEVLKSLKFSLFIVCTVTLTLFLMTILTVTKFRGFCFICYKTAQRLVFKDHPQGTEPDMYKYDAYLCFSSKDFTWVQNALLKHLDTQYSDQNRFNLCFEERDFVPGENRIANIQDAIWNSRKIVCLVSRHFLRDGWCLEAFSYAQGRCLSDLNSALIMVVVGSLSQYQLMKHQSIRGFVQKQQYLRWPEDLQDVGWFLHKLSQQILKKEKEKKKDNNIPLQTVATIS
Assay [5] concerns the target T2, Toll-like receptor 9 (Homo sapiens) (UniProt Q9NR96).
T2 sequence (whole entry): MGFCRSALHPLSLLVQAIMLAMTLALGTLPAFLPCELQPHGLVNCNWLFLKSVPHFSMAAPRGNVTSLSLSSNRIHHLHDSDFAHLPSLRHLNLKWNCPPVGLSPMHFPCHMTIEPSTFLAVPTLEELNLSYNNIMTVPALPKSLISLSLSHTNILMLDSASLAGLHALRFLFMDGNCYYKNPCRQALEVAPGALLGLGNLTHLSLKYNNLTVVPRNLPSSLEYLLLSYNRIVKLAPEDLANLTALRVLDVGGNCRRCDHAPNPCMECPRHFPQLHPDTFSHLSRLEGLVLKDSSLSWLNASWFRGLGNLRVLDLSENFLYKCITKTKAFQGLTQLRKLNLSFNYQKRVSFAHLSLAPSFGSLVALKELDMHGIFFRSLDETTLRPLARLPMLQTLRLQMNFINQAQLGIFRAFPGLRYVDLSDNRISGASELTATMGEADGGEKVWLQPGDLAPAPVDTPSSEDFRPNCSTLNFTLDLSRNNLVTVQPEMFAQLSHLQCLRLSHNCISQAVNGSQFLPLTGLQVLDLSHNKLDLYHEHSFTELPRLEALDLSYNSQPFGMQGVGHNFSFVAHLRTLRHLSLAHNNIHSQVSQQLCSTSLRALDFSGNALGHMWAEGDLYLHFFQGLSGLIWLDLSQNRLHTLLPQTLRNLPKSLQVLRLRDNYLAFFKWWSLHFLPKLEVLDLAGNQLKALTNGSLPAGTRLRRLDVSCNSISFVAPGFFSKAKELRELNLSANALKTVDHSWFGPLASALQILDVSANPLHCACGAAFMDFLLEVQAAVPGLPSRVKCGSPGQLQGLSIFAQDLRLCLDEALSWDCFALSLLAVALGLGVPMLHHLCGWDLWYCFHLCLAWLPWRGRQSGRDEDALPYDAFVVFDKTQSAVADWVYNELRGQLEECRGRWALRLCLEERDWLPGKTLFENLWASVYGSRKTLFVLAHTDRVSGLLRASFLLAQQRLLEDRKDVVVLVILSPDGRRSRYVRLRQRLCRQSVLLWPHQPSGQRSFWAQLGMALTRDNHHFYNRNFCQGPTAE
Nature of the assay: Activity at human TLR9 expressed in HEK293 cells co-expressing secreted alkaline phosphatase assessed as induction of NF-kappaB/AP-1 promoter activity by measuring increase in secreted alkaline phosphatase level by spectrophotometric method. In short, it runs like this:
as §1

The source made the active and inactive calls. The calls are words filed in the database; no cut-off is given here.

Toll-like receptor 2 (Homo sapiens), sequence (O60603 whole entry): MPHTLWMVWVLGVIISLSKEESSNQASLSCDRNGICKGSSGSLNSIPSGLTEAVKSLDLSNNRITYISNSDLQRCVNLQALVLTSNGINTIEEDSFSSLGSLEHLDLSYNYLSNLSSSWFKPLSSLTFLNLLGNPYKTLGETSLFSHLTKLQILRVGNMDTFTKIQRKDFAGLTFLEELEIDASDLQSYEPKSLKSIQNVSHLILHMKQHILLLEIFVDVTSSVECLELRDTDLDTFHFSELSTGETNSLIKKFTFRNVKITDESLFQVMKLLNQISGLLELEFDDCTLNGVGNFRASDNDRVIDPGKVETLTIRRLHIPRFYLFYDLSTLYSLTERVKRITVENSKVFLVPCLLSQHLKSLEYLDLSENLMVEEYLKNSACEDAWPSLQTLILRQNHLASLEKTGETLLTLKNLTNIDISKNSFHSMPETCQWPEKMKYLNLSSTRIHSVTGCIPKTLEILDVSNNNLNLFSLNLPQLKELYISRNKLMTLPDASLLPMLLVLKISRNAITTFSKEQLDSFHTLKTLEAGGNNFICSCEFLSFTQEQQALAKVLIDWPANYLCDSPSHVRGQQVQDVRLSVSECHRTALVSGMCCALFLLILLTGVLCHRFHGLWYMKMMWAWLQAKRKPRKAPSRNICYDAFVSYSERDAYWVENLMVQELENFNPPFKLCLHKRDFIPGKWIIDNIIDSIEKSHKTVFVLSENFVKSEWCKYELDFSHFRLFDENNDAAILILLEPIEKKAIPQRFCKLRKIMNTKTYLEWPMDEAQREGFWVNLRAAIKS
Toll-like receptor 3 (Homo sapiens), sequence (O15455 whole entry): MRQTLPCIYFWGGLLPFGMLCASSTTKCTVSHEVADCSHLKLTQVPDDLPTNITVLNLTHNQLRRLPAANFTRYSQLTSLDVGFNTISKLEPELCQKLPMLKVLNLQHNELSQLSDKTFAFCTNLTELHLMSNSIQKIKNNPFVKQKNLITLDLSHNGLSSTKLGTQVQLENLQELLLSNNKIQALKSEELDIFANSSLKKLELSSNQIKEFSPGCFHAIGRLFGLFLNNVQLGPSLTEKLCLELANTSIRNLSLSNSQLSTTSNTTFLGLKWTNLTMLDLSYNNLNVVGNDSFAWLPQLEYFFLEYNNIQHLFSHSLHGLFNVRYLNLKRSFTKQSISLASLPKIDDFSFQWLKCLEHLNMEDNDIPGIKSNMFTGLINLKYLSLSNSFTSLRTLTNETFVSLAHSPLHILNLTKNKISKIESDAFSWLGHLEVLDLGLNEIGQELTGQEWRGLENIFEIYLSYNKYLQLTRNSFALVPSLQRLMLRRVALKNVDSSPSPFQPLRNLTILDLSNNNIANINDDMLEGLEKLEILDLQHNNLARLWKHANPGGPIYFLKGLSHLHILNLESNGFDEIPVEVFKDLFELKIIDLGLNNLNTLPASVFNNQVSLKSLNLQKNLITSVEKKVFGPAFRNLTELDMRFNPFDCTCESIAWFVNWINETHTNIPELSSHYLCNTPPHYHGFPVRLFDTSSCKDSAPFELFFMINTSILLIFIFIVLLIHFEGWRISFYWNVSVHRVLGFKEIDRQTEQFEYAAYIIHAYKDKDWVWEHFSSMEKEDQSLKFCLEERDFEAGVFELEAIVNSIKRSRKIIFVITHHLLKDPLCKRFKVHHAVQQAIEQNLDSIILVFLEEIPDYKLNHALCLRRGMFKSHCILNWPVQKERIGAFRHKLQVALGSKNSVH

With `CCCCNc1nc(N)nc(C)c1CCCN1Cc2ccccc2C1`, the EC50 at Toll-like receptor 7 is 375 nM. The result in assay [1], in assay [2], in assay [3], in assay [4] and in assay [5] was inactive.
Regarding `CCCCNc1nc(N)nc(C)c1CCCN1CCCCC1`, at Toll-like receptor 7, the EC50 was 710 nM. Besides, the result in assay [1], in assay [2], in assay [3], in assay [4] and in assay [5] was inactive.
On to `CCCCNc1nc(N)nc(C)c1CCCN1CCNCC1`, for which the EC50 on Toll-like receptor 7 stood at 1640 nM. In addition, the outcome in assay [1], in assay [2], in assay [3], in assay [4] and in assay [5] was inactive.
For the molecule `CCCCNc1nc(N)nc(C)c1CCCCN1CCOCC1`, the EC50 at Toll-like receptor 7 was 1400 nM. Moreover, the outcome in assay [1], in assay [2], in assay [3], in assay [4] and in assay [5] was inactive.
On to `CCCCCc1c(C)nc(N)nc1NCCCC`, for which the EC50 on Toll-like receptor 7 came to 510 nM. For the same molecule, the outcome in assay [1], in assay [2], in assay [3], in assay [4] and in assay [5] was inactive.
As to `CCCCNc1nc(N)nc(C)c1CCC(C)(C)O`, the EC50 on Toll-like receptor 7 is 3260 nM. Also, the outcome in assay [1], in assay [2], in assay [3], in assay [4] and in assay [5] was inactive.
On to `CCCCNc1nc(N)nc(C)c1CCCN1CCN(c2ccccc2)CC1`, for which, at Toll-like receptor 7, the EC50 was 1160 nM. For the same molecule, the result in assay [1], in assay [2], in assay [3], in assay [4] and in assay [5] was inactive.
With `CCCCNc1nc(N)nc(C)c1CCCN(C)C`, the EC50 at Toll-like receptor 7 turned out to be 958 nM. The result in assay [1], in assay [2], in assay [3], in assay [4] and in assay [5] was inactive.
With `CCCCNc1nc(N)nc(C)c1CCCN(C)CCOC`, on Toll-like receptor 7, the EC50 was 1240 nM. For the same molecule, the result in assay [1], in assay [2], in assay [3], in assay [4] and in assay [5] was inactive.
Turning to `CCCCNc1nc(N)nc(C)c1CCCC`, on Toll-like receptor 7, the EC50 was 590 nM. In addition, the result in assay [1], in assay [2], in assay [3], in assay [4] and in assay [5] was inactive.
Turning to `CCCCNc1nc(N)nc(C)c1CCCN1CCOCC1`, the EC50 on Toll-like receptor 7 was determined as 46 nM. Moreover, the result in assay [1], in assay [2], in assay [3], in assay [4] and in assay [5] was inactive.
In the case of `CCCCNc1nc(N)nc(C)c1CCCn1cncn1`, the EC50 on Toll-like receptor 7 stood at 1160 nM. For the same molecule, the result in assay [1], in assay [2], in assay [3], in assay [4] and in assay [5] was inactive.
For `CCCCNc1nc(N)nc(C)c1CCCC(C)(C)O`, the EC50 on Toll-like receptor 7 was determined as 2890 nM. For the same molecule, the result in assay [1], in assay [2], in assay [3], in assay [4] and in assay [5] was inactive.
As for `CCCCNc1nc(N)nc(C)c1CCCN1CCSCC1`, the EC50 at Toll-like receptor 7 amounted to 714 nM. In addition, the outcome in assay [1], in assay [2], in assay [3], in assay [4] and in assay [5] was inactive.
As to `CCCCNc1nc(N)nc(C)c1CCCn1cccn1`, at Toll-like receptor 7, the EC50 stood at 398 nM. Also, the result in assay [1], in assay [2], in assay [3], in assay [4] and in assay [5] was inactive.
Take `CCCCNc1nc(N)nc(C)c1CCCn1ccc2ccccc21`: at Toll-like receptor 7, the EC50 is 140 nM. Besides, the result in assay [1], in assay [2], in assay [3], in assay [4] and in assay [5] was inactive.
For `CCCCNc1nc(N)nc(C)c1CCCc1ccccc1`, the EC50 on Toll-like receptor 7 worked out at 194 nM. Also, the result in assay [1], in assay [2], in assay [3], in assay [4] and in assay [5] was inactive.
With `CCCCNc1nc(N)nc(C)c1CCCCc1ccccc1`, the EC50 at Toll-like receptor 7 came to 262 nM. The outcome in assay [1], in assay [2], in assay [3], in assay [4] and in assay [5] was inactive.
